# Measured values taken from ChEMBL document CHEMBL3045743, “Synthesis and herbicidal activity of isoindoline-1,3-dione substituted benzoxazinone derivatives containing a carboxylic ester group” (J Agric Food Chem, 2009).
# Key:
# Oryza sativa [1] = assay: Phytotoxicity against Oryza sativa (rice) assessed as growth inhibition at 75 g.a.i/ha pre-emergent application measured after 15 days by greenhouse crop selectivity assay; type: organism-based, L.; conditions: in vivo, other, 360 h
# Summary of the method: (§1)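 Pre-emergence greenhouse crop selectivity test on pot-grown plants in clay soil (pH 6.5, 1.7% organic matter, 37.5% clay, CEC 12.9 cmol/kg). Stock solutions were diluted with water and applied at 300, 150, 75 or 37.5 g a.i./ha, in triplicate. After 15 days, phytotoxicity was scored visually against untreated controls as % crop growth inhibition, averaged over the triplicates.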
# Oryza sativa [2] = assay: Phytotoxicity against Oryza sativa (rice) assessed as growth inhibition at 37.5 g.a.i/ha pre-emergent application measured after 15 days by greenhouse crop selectivity assay; type: organism-based, L.; conditions: in vivo, other, 360 h; summary of the method: as §1
# Triticum aestivum [3] = assay: Phytotoxicity against Triticum aestivum (wheat) assessed as growth inhibition at 150 g.a.i/ha pre-emergent application measured after 15 days by greenhouse crop selectivity assay; type: organism-based; conditions: in vivo, other, 360 h; summary of the method: as §1
# Triticum aestivum [4] = assay: Phytotoxicity against Triticum aestivum (wheat) assessed as growth inhibition at 75 g.a.i/ha pre-emergent application measured after 15 days by greenhouse crop selectivity assay; type: organism-based; conditions: in vivo, other, 360 h; summary of the method: as §1
# [5] = Phytotoxicity against Triticum aestivum (wheat) assessed as growth inhibition at 37.5 g.a.i/ha pre-emergent application measured after 15 days by greenhouse crop selectivity assay; type: organism-based; conditions: in vivo, 37.5 g.a.i/ha, read-out: GI; summary of the method: as §1
# [6] = Phytotoxicity against Glycine max (soybean) assessed as growth inhibition at 300 g.a.i/ha pre-emergent application measured after 15 days by greenhouse crop selectivity assay; type: organism-based; conditions: in vivo, 300 g.a.i/ha, read-out: GI; summary of the method: as §1
# [7] = Phytotoxicity against Glycine max (soybean) assessed as growth inhibition at 150 g.a.i/ha pre-emergent application measured after 15 days by greenhouse crop selectivity assay; type: organism-based; conditions: in vivo, 150 g.a.i/ha, read-out: GI; summary of the method: as §1
# [8] = Phytotoxicity against Glycine max (soybean) assessed as growth inhibition at 75 g.a.i/ha pre-emergent application measured after 15 days by greenhouse crop selectivity assay; type: organism-based; conditions: in vivo, 75 g.a.i/ha, read-out: GI; summary of the method: as §1
Structure (SMILES),growth inhibition (GI) (Oryza sativa [1]),growth inhibition (GI) (Oryza sativa [2]),growth inhibition (GI) (Triticum aestivum [3]),growth inhibition (GI) (Triticum aestivum [4]),inhibition at 360 h [5] [%],inhibition at 360 h [6] [%],inhibition at 360 h [7] [%],inhibition at 360 h [8] [%]
CCOC(=O)C(CC)N1C(=O)C(C)Oc2cc(F)c(N3C(=O)C4=C(CCCC4)C3=O)cc21 (centres undefined),Not Active,Not Active,Not Active,Not Active,,,,
C#CCN1C(=O)COc2cc(F)c(N3C(=O)C4=C(CCCC4)C3=O)cc21 [FLUMIOXAZIN],,,,,> 10,> 10,> 10,> 10
CCOC(=O)C(C)N1C(=O)C(C)Oc2cc(F)c(N3C(=O)C4=C(CCCC4)C3=O)cc21 (centres undefined),,,,Not Active,,,,
